Bioassay records as filed in PubChem BioAssay.
An excerpt weighted towards active compounds, which were near 2.1% of everything screened.
Runt-CBFb FRET – Runt domain-CBFb interaction inhibition | Cerulean-Runt/Venus-CBFb FRET ratio 530/480, 1 h | Q01196+Q13951 | hit rate 0.46% among 220,000 | inhibition, % at 20 µM | AID 1496;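 active means inhibition over about 50% at 20 µM in the single-dose screen, limit read from the data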;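 further: 0% = DMSO wells and 100% = excess unlabeled CBFb competitor control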
Target sequence (Q01196 whole entry, looked up, the tested form may be a part): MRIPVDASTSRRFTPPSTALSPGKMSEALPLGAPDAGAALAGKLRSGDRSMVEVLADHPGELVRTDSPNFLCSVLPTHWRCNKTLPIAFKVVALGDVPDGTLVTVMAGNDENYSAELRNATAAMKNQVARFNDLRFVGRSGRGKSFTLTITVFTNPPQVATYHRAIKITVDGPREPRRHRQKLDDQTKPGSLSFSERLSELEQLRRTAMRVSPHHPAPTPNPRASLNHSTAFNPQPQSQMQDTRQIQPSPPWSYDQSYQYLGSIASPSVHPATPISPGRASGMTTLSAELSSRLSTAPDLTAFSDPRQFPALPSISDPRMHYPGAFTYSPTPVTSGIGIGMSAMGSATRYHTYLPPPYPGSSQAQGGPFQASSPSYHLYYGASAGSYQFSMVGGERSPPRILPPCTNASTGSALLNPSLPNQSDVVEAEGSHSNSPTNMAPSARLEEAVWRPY
Target sequence (Q13951 whole entry, looked up, the tested form may be a part): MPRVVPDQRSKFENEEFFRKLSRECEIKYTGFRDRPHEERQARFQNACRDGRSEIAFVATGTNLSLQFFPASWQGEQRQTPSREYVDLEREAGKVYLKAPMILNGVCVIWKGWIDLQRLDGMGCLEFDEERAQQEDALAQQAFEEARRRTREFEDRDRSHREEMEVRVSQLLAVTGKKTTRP
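Buffer or medium: Tris pH 7.5 buffer with BSA. Assay system: Cerulean-labeled Runt domain protein. Amount: each fluorescent fusion protein 100 nM. Read-out basis: loss of energy transfer signal. Incubation: 1 h compound exposure, room temperature. Probe or stimulus: Venus-CBFb binding partner, 100 nM. Detection: FRET, excitation 422 nm, emission at 530 and 480 nm.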
MEX-5 binding – C. elegans MEX-5 TCR-2 RNA binding activity; activity score (negative = inhibition of binding), % at 10 µM; hit rate 0.38% among 300,000; Q9XUB2; MEX-5/FITC-TCR2 RNA binding, fluorescence polarization; active compounds read low;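 active means inhibition past about -25% in most replicates, and total fluorescence under double the plate's negative control median, limit read from the data; inconclusive means replicates evenly split on the limit, or fluorescence at least double controls; inactive means too little inhibition in most replicates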;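 further: 0% = DMSO and -100% = 5 µM competing unlabeled TCR2 RNA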
Runt-SMMHC FRET – inhibitors of human RUNX1 Runt domain binding to CBFb-SMMHC; inhibition, % at 20 µM; hit rate 0.74% among 220,000; Cerulean-Runt/Venus-CBFb-SMMHC FRET ratio 530/480, 1 h; AID 1434; Q01196+Q13951;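 active means mean inhibition across duplicate retests at 20 µM reaching about 50%, limit read from the data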;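 further: 0% = DMSO wells and 100% = wells with excess untagged CBFb-SMMHC; inhibitors lower the FRET ratio by blocking Runt binding to CBFb-SMMHC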
KLK7 zymogen act – activators of human kallikrein-7 zymogen; AID 652039; hit rate 0.9% among 370,000; activation, % at 7 µM; purified proKLK7, EDANS-DABCYL substrate fluorescence; 100% is mature enzyme control, 0% vehicle;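 active means activation above the mean of all tested compounds plus 3 SD, computed per campaign excluding outliers beyond control limits, cut at about 13% in these data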
RanGTP-Impb inh – inhibitors of RanGTP-importin-beta interaction, primary screen, biochemical, FRET, CFP-Ran, YFP-importin-beta, homogeneous; cell-free CFP-Ran/YFP-importin-beta FRET ratio; inhibition, % (test concentration not listed); hit rate 1.1% among 300,000;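 active means more than half of the replicate wells show a fall in the fluorescence ratio signal beyond about 16%, limit read from the data, passing the limit was not always enough; inconclusive means exactly half of the replicate wells pass the set limit; inactive means fewer than half of replicates pass the limit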;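 further: 0% = DMSO wells and 100% = Ran loaded with GDP instead of GTP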
KLK7 act conf – confirmation of human kallikrein-7 zymogen activators | purified proKLK7, EDANS-DABCYL substrate fluorescence; scaled: vehicle 0, mature enzyme 100 | hit rate 68% among 3,200 | shares compounds with KLK7 zymogen act | AID 686949 | activation, % at 7 µM;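 active means activation, as change over the incubation, above the mean of all tested compounds plus 3 SD, cut at about 13% in these data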
EDANS interfere – optically interferes with EDANS-DABCYL signal, flagging KLK7 hits | hit rate 80% among 3,200 | EDANS-DABCYL substrate fluorescence interference, no enzyme, 4 h; solvent 0%, active enzyme control 100% | shares compounds with KLK7 zymogen act | activation, % at 7 µM;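 active means activation above the all-compound mean plus 3 SD, ignoring values outside control-based bounds, cut at about 4.8% in these data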;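 further: value is the 4 h activation minus the activation read at time zero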
K7 EDANS ctr – counter-screen for kallikrein-7 activators: EDANS-DABCYL interference, dose response; shares compounds with KLK7 zymogen act; EDANS-DABCYL peptide fluorescence interference, no enzyme; EC50, µM; hit rate 20% among 250; AID 720493;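 active means compounds that raise the fluorescence signal in this interference counterscreen, with EC50 at or below 10 µM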;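 further: intact quenched peptide substrate alone read at 355 nm excitation and 520 nm emission; signal is fluorescence gain from T0 to T4 after four hours at room temperature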
An asterisk follows results filed as active; i = inactive; ? = inconclusive; / = not tested or not shown.

SMILES | Runt-CBFb FRET | MEX-5 binding | Runt-SMMHC FRET | KLK7 zymogen act | RanGTP-Impb inh | KLK7 act conf | EDANS interfere | others
Cc1ccc(N(Cc2cc3ccc(C)cc3[nH]c2=O)S(=O)(=O)c2ccccc2)cc1 | / | 1.0 | / | -0.1 | ? | / | /
O=C1Nc2ccccc2S/C1=C/c1cccs1 | -1.5 | -16.0 | -13.8 | 5.3 | -2.1 | / | /
CCOC(=O)N1CC=C2C(C#N)=C(N)C(C#N)(C#N)[C@H](c3cccs3)C2C1 (some centres undefined) | -3.6 | -20.6 | -10.6 | 2.2 | -2.5 | / | /
CCN1CCN(C(=O)c2cc(-c3ccco3)nc3ccccc23)CC1 | / | / | / | 84.2* | / | 71.6* | 72.4*
Cc1ccc(C(=O)NC(=S)NNS(=O)(=O)c2ccc(C)cc2)cc1 | 8.4 | -1.5 | 10.2 | 0.1 | -2.0 | / | /
CC(=O)c1cccc(-c2ccnc3c2CC(C(=O)Nc2ccc4c(c2)OCO4)O3)c1 (centres undefined) | / | / | / | -0.4 | / | / | /
Cc1nc(Nc2ccc(O)cc2)c2c3c(sc2n1)CCCC3 | 0.6 | 0.7 | 0.2 | / | 0.6 | / | /
Cc1ccc(C2=CC(=O)CC(C)(C)C2=O)cc1 | / | / | / | 0.3 | / | / | /
NNc1nc2sc3c(c2c(=O)n1Cc1ccccc1)CCC3 | 22.4 | -5.4 | -7.0 | 0.7 | -3.9 | / | /
CCOC(=O)c1cc2nc(-c3ccco3)cc(C(F)(F)F)n2n1 | -0.6 | -2.2 | 40.3 | 19.4* | ? | 0.3 | -2.0
O=C(Oc1ccc2ccc(=O)oc2c1)c1ccco1 | / | 1.3 | / | 179.6* | 6.3 | 705.4* | 729.3*
CCOC(=O)C1CCCN(C(=O)c2cc(-c3ccncc3)nc3ccccc23)C1 (centres undefined) | / | 2.7 | / | -0.2 | -3.9 | / | /
CNc1cncc(-c2c(OC)cccc2OC)n1 | / | / | / | 12.1 | / | / | /
N#Cc1c(C(F)(F)F)cc(=O)n2c1[nH]c1ccccc12 | / | -18.7 | / | 51.9* | 91.2* | 64.1* | 66.4*
O=C(Cc1cccc2ccccc12)NN=Cc1ccc2c(c1)CCC2 | / | / | / | 1.0 | / | / | /
CN(C)C(=O)COC(=O)c1cc(Cl)cc(Cl)c1N | -0.5 | -1.1 | 0.7 | 25.3* | -1.6 | 24.3* | 30.9*
CC1=NCC(C)c2ccccc21 (centres undefined) | / | / | / | -0.5 | / | / | /
Cc1cccc(NC(=O)CNC(=O)[C@H]2O[C@@H](n3ccc(N)nc3=O)[C@H](O)[C@@H]2O)c1C | / | / | / | 0.7 | / | / | /
CCN(CC)C(=O)C(c1ccccc1)S(=O)(=O)N1CCOCC1 (centres undefined) | / | / | / | -0.4 | / | / | /
Cc1c(C2(O)CCCCC2)[nH]c2cnccc12 | / | / | / | 77.3* | / | 23.8* | 13.9* | K7 EDANS ctr=>69.5
CCN(CC)Cc1c(O)ccc2c(=O)c(-c3ccc(Cl)cc3)coc12 | / | -0.3 | / | 29.0* | 2.5 | 33.5* | 30.9*
COc1c2ccoc2nc2c(OC)c(OC[C@@H](O)C(C)(C)O)ccc12 | / | / | / | 24.4* | / | 37.0* | 40.4*
CC(=O)c1cc2ccc(O)cc2oc1=O | 9.8 | -2.2 | 81.2* | 19.9* | 148.4* | 27.0* | 32.4*
COc1ccc(N2CCN(CCCNC(=O)COc3ccc(F)cc3)CC2)cc1 | / | / | / | 0.2 | / | / | /
Cc1oc2cc(O)ccc2c(=O)c1N1C(=O)c2ccccc2C1=O | -0.4 | -1.8 | -2.2 | 343.8* | 5.1 | 297.5* | 301.0*
SMILES | Runt-CBFb FRET | MEX-5 binding | Runt-SMMHC FRET | KLK7 zymogen act | RanGTP-Impb inh | KLK7 act conf | EDANS interfere | others
O=Cc1c[nH]c2cccc(OCc3ccccc3)c12 | / | / | / | -0.3 | / | / | /
Cc1cnc(-c2nnc(N(C)C(=O)C3CCCO3)s2)cn1 (centres undefined) | 0.9 | -1.2 | 3.5 | 74.5* | 3.6 | 114.0* | 108.0*
CC(Cl)=CCn1c(NCCc2ccccc2)nc2c1c(=O)n(C)c(=O)n2C | / | / | / | 0.5 | / | / | /
O=c1[nH]c2cc3c(cc2cc1CN(Cc1nnnn1CC1CCCO1)C1CCCCC1)OCO3 (centres undefined) | 17.9 | -6.3 | 57.4* | 50.9* | -102.9 | -90.3 | -72.8
O=C(N/N=C/c1ccccc1Br)c1ccc(CSc2cccc3cccnc23)cc1 | -0.1 | 2.0 | 1.4 | -0.9 | -6.2 | / | /
COc1ccc(C2CC(c3cccs3)=NN2C(=O)COC(=O)c2cncc(Br)c2)cc1OC (centres undefined) | -8.2 | 1.0 | -5.2 | -1.1 | -2.4 | / | /
Cc1cc(NCCCCO)n2c(nc3ccccc32)c1C#N | 12.5 | 0.9 | 27.2 | 42.7* | 38.3* | 46.9* | 37.4* | K7 EDANS ctr=>69.5
Cc1oc(/N=C/c2ccccc2)c(C#N)c1C | / | -4.6 | / | 1.1 | -1.1 | / | /
O=C(Nc1c(-c2ccccc2)nc2ncccn12)c1ccc(F)cc1 | / | / | / | 14.4* | / | 12.3 | 10.6*
Cc1cccn2c(=O)c3cc(C(=O)NC4CCCCC4)c(=N)n(Cc4ccc(F)cc4)c3nc12 | / | -1.0 | / | -1.9 | -1.9 | / | /
COc1ccc(S(=O)(=O)NCCC(=O)NC2CCCCC2C)cc1[N+](=O)[O-] (centres undefined) | / | / | / | 0.4 | / | / | /
O=C1C=C(N2CCOCC2)c2cccc3cccc1c23 | / | / | / | 26.9* | / | -0.4 | 0.7
OCCCc1nc2n(n1)C(c1ccccc1)C=C(c1ccc(F)cc1)N2 (centres undefined) | -84.9 | -1.0 | 29.8 | 23.0* | -4.8 | 38.2* | 74.4*
N#Cc1c(-c2cccnc2)c2c([nH]c1=O)-c1ccccc1OC2 | 9.8 | -0.9 | 81.6* | 72.5* | 112.8* | 66.0* | 70.8*
COc1ccccc1C1C=C(c2ccc(C)cc2)Nc2nnnn21 (centres undefined) | -1.8 | -2.4 | -14.1 | 19.0* | -2.1 | 21.7* | 17.3* | K7 EDANS ctr=i
COc1ccc(/C=C/C(=O)NC2=NCCS2)cc1OC | 0.4 | 1.6 | 1.5 | 15.1* | 1.0 | 48.1* | 46.8*
CCOC(=O)C1=C[C@@H](C(C)(C)C)N(S(=O)(=O)c2ccc(C)cc2)[C@H]1c1ccc(F)cc1 | / | / | / | 1.2 | / | / | /
CCn1cc(-c2ccnc3cc(C(=O)O)nn23)c(C)n1 | 2.3 | 1.5 | -0.2 | 27.4* | 2.1 | 73.0* | 75.2*
CC(=O)Nn1cnc2c(c1=O)C1(CCCC1)Cc1ccccc1-2 | -0.2 | / | 3.3 | 0.5 | / | / | /
